pEC50, pIC50: −log10 of the molar value.
How the values were obtained:
Leishmania infantum = test: Evaluated in vitro for antitrypanosomal activity against Leishmania infantum; assay type: functional; details: read-out: ED50 (the source's name)
Method in brief: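 Primary mouse peritoneal macrophages, 30,000 per well on culture slides. After 24 h, L. infantum amastigotes from the spleen of an infected donor animal were added at a 10/1 infection ratio with two-fold drug dilutions. Incubation was 7 days at 37 °C in 5% CO2. Wright-stained slides were scored microscopically for % reduction of parasite load or infected macrophages, and ED50 was extrapolated.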

MRC5 = test: Tested for cytotoxicity towards human MRC-5 cells; assay type: functional
Method in brief: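 MRC-5 cells were seeded at 5000 per well and washed after 24 h. Two-fold drug dilutions (32 down to 1.6) were added in RPMI + 5% FCS, with final DMSO below 0.5%. After 7 days at 37 °C in 5% CO2, MTT absorbance at 540 nm was read as % reduction versus untreated controls to give CC50.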

[1] = Tested for cytotoxicity towards mouse peritoneal macrophages (MPM); assay type: functional
Method in brief: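 Peritoneal macrophages were harvested 48 h after potato-starch stimulation and seeded at 30,000 per well. After 24 h they were washed and given two-fold drug dilutions (32 down to 1.6) in RPMI + 5% FCS, with final DMSO below 0.5%. Cultures ran 7 days at 37 °C in 5% CO2 alongside untreated controls.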

Trypanosoma brucei = test: Evaluated in vitro for antitrypanosomal activity against Trypanosoma brucei; assay type: functional; details: read-out: ED50 (the source's name)
Method in brief: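 T. brucei bloodstream forms were grown in HMI-9 medium. 10,000 haemoflagellates per well were exposed to different drug concentrations for 4 days; ED50 was reported.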

Trypanothione reductase = Trypanothione reductase (Trypanosoma cruzi, UniProt P28593); test: Compound was tested for inhibition of trypanothione reductase from Trypanosoma cruzi
Method in brief: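 T. cruzi trypanothione reductase assay, with trypanothione disulfide as substrate and 0.02 U TR per assay; IC50 determined over increasing compound concentrations.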

Trypanosoma cruzi = test: Evaluated in vitro for antitrypanosomal activity against Trypanosoma cruzi; assay type: functional; details: read-out: ED50 (the source's name)
Method in brief: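 Mouse peritoneal macrophages were seeded at 30,000 per well. After 24 h, about 100,000 T. cruzi trypomastigotes were added per well with 2-fold drug dilutions, then held 4 days at 37 °C in 5% CO2. After methanol fixation and Giemsa staining, % reduction of total parasite load (free trypomastigotes plus intracellular amastigotes) versus untreated cultures was scored microscopically; ED50 was extrapolated.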

Sequence of Trypanothione reductase (P28593 whole entry): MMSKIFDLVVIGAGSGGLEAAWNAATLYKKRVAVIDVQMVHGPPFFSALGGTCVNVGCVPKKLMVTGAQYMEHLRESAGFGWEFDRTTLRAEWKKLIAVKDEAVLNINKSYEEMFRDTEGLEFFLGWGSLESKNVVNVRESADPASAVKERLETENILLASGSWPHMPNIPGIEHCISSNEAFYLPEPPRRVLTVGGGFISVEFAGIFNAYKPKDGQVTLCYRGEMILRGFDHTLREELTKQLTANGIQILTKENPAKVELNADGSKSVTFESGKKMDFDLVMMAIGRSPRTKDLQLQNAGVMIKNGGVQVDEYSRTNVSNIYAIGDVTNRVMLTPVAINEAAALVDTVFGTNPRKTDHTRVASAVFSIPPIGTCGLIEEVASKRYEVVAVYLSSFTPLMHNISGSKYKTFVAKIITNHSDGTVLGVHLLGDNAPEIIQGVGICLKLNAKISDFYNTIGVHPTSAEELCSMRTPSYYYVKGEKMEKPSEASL

SMILES | pEC50 (Trypanosoma brucei) | pIC50 (Trypanothione reductase) | pEC50 (Trypanosoma cruzi) | pEC50 (Leishmania infantum) | CC50 (MRC5) | CC50 [1]
O=C(NNC(=O)c1ccc([N+](=O)[O-])o1)c1ccc([N+](=O)[O-])o1 | 5.52 | < 4.30 | 5.52 | 5.10 | 4 µM | 32 µM
Nc1ccc2cc(C(=O)NNC(=O)c3ccc([N+](=O)[O-])o3)ccc2c1 | 6.19 |  | 5.40 | 5.10 | 0.77 µM | 32 µM
O=C(Cn1ccnc1[N+](=O)[O-])NCc1ccccc1 [BENZNIDAZOLE] |  |  | 5.50 |  | > 50 µM | 
O=C(NNC(=O)c1ccc([N+](=O)[O-])o1)c1ccccc1 | 4.49 |  | 4.80 | < 4.49 | 17 µM | 32 µM
O=C(O)c1ccc([N+](=O)[O-])o1 [5-NITRO-2-FUROIC ACID] | 5.30 |  | < 4.49 | < 4.49 | > 32 µM | 32 µM
Nc1nc(N)nc(Nc2ccc([As]3SCC(CO)S3)cc2)n1 (centres undefined) [MELARSOPROL] | 6.70 |  |  |  |  | 
O=C(NNS(=O)(=O)c1ccc2ccccc2c1)c1ccc([N+](=O)[O-])o1 | 4.55 |  | < 4.49 | < 4.49 | 18 µM | 32 µM
O=C(NNS(=O)(=O)c1ccccc1)c1ccc([N+](=O)[O-])o1 | 5.70 |  | 4.80 | < 4.49 | 4 µM | 32 µM
O=C(NNC(=O)c1ccc([N+](=O)[O-])o1)c1ccc2ccccc2c1 | 6.89 |  | 5.40 | 5.10 | 2 µM | 32 µM
CC(C)(C)OC(=O)N[C@@H](C(=O)NNC(=O)c1ccc([N+](=O)[O-])o1)c1ccccc1 | 6.60 |  | 5.40 | 5.10 | 6 µM | 32 µM
O=C(NNC(=O)c1cccc2ccccc12)c1ccc([N+](=O)[O-])o1 | 6.40 |  | 5.52 | 5.10 | 1 µM | 32 µM
COC(=O)c1ccc([N+](=O)[O-])o1 | < 4.49 |  | < 4.49 | < 4.49 | > 32 µM | 32 µM

More lines, in order of rising pEC50 (Trypanosoma cruzi), values ahead:

pEC50 (Trypanosoma brucei) | pIC50 (Trypanothione reductase) | pEC50 (Trypanosoma cruzi) | SMILES | pEC50 (Leishmania infantum) | CC50 (MRC5) | CC50 [1]
5.70 |  | 5.70 | N[C@@H](C(=O)NNC(=O)c1ccc([N+](=O)[O-])o1)c1ccccc1 | < 4.49 | 14 µM | 32 µM
6.52 |  | 6.00 | O=C(Cc1ccccc1)NNC(=O)c1ccc([N+](=O)[O-])o1 | 5.10 | 2 µM | 32 µM
6.30 |  | 6.00 | CC(C)(C)OC(=O)Nc1ccc2cc(C(=O)NNC(=O)c3ccc([N+](=O)[O-])o3)ccc2c1 | 5.10 | 2 µM | 32 µM
5.70 | < 4.30 | 6.00 | CC(C)(C)OC(=O)NNC(=O)c1ccc([N+](=O)[O-])o1 | < 4.49 | 12 µM | 32 µM
6.00 |  | 6.10 | O=C(NNS(=O)(=O)c1cccc2ccccc12)c1ccc([N+](=O)[O-])o1 | 5.10 | 0.75 µM | 32 µM
5.30 | < 4.30 | 6.30 | NNC(=O)c1ccc([N+](=O)[O-])o1 | < 4.49 | 9 µM | 32 µM
6.23 | < 4.60 | 6.40 | O=C(Cc1ccc2ccccc2c1)NNC(=O)c1ccc([N+](=O)[O-])o1 | 5.10 | 4 µM | 32 µM
 |  | 6.40 | CC1CS(=O)(=O)CCN1/N=C/c1ccc([N+](=O)[O-])o1 (centres undefined) [NIFURTIMOX] |  | > 50 µM | 
